Results: ChEMBL document CHEMBL4038328, “Structure-Guided Optimization of HIV Integrase Strand Transfer Inhibitors” (J Med Chem, 2017)

What was measured:
[1] = test system: Human immunodeficiency virus 1; assay: Antiviral activity against VSV-G pseudotyped HIV1 harboring integrase Y143R mutant infected in HOS cells pretreated […] for 3 hrs followed by viral infection measured after 48 hrs by luciferase reporter gene assay; assay type: functional, cell-based; details: Human immunodeficiency virus 1, HOS
In short: (§1)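 Single-round luciferase HIV-1 vector (pNLNgoMIVR−ΔLUC carrying WT or mutant IN) was pseudotyped with VSV-g by calcium phosphate co-transfection of 293 cells, and supernatant was harvested after 48 h. HOS cells were seeded at 4000/well in DMEM with 5% FBS and 5% newborn calf serum. They were pretreated 3 h at 37 °C with 5–0.0001 μM (11 serial dilutions), then infected for 48 h. Luminescence was normalized to untreated cells, and EC50 came from nonlinear regression.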

[2] = test system: Human immunodeficiency virus 1; assay: Antiviral activity against VSV-G pseudotyped HIV1 harboring integrase H51Y/R263K double mutant infected in HOS cells pretreated […] for 3 hrs followed by viral infection measured after 48 hrs by luciferase reporter gene assay; assay type: functional, cell-based; details: Human immunodeficiency virus 1, HOS; in short: as §1
[3] = test system: Human immunodeficiency virus 1; assay: Antiviral activity against VSV-G pseudotyped HIV1 harboring integrase H51Y/R263K double mutant infected in HOS cells pretreated […] for 3 hrs followed by viral infection measured after 48 hrs by luciferase reporter gene assay relative to dolutegravir; assay type: functional
[4] = test system: Human immunodeficiency virus 1; assay: Antiviral activity against VSV-G pseudotyped HIV1 harboring wild-type integrase infected in HOS cells pretreated […] for 3 hrs followed by viral infection measured after 48 hrs by luciferase reporter gene assay relative to dolutegravir; assay type: functional
[5] = Inhibition of HIV1 integrase 3' processing activity using 5'-end 32P labeled DNA substrate measured after 2 hrs by PAGE based phosphor imaging method; set-up: species or system Human immunodeficiency virus 1
In short: (§2)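 Gel-based assay, Mg2+ cofactor: 400 nM integrase with 20 nM DNA substrate 5′-32P-labeled on transferred strand in 50 mM MOPS pH 7.2, 7.5 mM MgCl2, 14 mM 2-mercaptoethanol, inhibitor or DMSO; 2 h at 37 °C. Stopped with formamide/SDS loading buffer; products resolved on 16% denaturing polyacrylamide gels, quantified by phosphorimaging.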

[6] = test system: Human immunodeficiency virus 1; assay: Selectivity ratio of EC50 for VSV-G pseudotyped HIV1 harboring integrase G118R mutant infected in HOS cells to EC50 for VSV-G pseudotyped HIV1 harboring wild-type integrase infected in HOS cells; assay type: functional
In short: (§3)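 Fold change is the EC50 against the mutant-IN vector divided by the EC50 against the WT-IN vector. Both come from the single-round luciferase infectivity assay in HOS cells, with a 3 h compound pretreatment followed by 48 h infection.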

[7] = test system: Human immunodeficiency virus 1; assay: Antiviral activity against VSV-G pseudotyped HIV1 harboring integrase G118R mutant infected in HOS cells pretreated […] for 3 hrs followed by viral infection measured after 48 hrs by luciferase reporter gene assay relative to dolutegravir; assay type: functional
[8] = test system: Human immunodeficiency virus 1; assay: Antiviral activity against VSV-G pseudotyped HIV1 harboring integrase N155H mutant infected in HOS cells pretreated […] for 3 hrs followed by viral infection measured after 48 hrs by luciferase reporter gene assay relative to dolutegravir; assay type: functional
[9] = test system: Human immunodeficiency virus 1; assay: Selectivity ratio of EC50 for VSV-G pseudotyped HIV1 harboring integrase E92Q mutant infected in HOS cells to EC50 for VSV-G pseudotyped HIV1 harboring wild-type integrase infected in HOS cells; assay type: functional; in short: as §3
[10] = test system: Human immunodeficiency virus 1; assay: Antiviral activity against VSV-G pseudotyped HIV1 harboring integrase R263K mutant infected in HOS cells pretreated […] for 3 hrs followed by viral infection measured after 48 hrs by luciferase reporter gene assay; assay type: functional, cell-based; details: Human immunodeficiency virus 1, HOS; in short: as §1
[11] = test system: Human immunodeficiency virus 1; assay: Antiviral activity against VSV-G pseudotyped HIV1 harboring integrase G140S/Q148H double mutant infected in HOS cells pretreated […] for 3 hrs followed by viral infection measured after 48 hrs by luciferase reporter gene assay; assay type: functional, cell-based; details: Human immunodeficiency virus 1, HOS; in short: as §1
[12] = test system: Human immunodeficiency virus 1; assay: Selectivity ratio of EC50 for VSV-G pseudotyped HIV1 harboring integrase H51Y mutant infected in HOS cells to EC50 for VSV-G pseudotyped HIV1 harboring wild-type integrase infected in HOS cells; assay type: functional; in short: as §3
[13] = test system: Human immunodeficiency virus 1; assay: Antiviral activity against VSV-G pseudotyped HIV1 harboring wild-type integrase infected in HOS cells pretreated […] for 3 hrs followed by viral infection measured after 48 hrs by luciferase reporter gene assay; assay type: functional, cell-based; details: Human immunodeficiency virus 1, HOS; in short: as §1
[14] = test system: Human immunodeficiency virus 1; assay: Selectivity ratio of EC50 for VSV-G pseudotyped HIV1 harboring integrase N155H mutant infected in HOS cells to EC50 for VSV-G pseudotyped HIV1 harboring wild-type integrase infected in HOS cells; assay type: functional; in short: as §3
[15] = test system: Human immunodeficiency virus 1; assay: Antiviral activity against VSV-G pseudotyped HIV1 harboring integrase R263K mutant infected in HOS cells pretreated […] for 3 hrs followed by viral infection measured after 48 hrs by luciferase reporter gene assay relative to dolutegravir; assay type: functional
[16] = test system: Human immunodeficiency virus 1; assay: Antiviral activity against VSV-G pseudotyped HIV1 harboring integrase T66I mutant infected in HOS cells pretreated […] for 3 hrs followed by viral infection measured after 48 hrs by luciferase reporter gene assay; assay type: functional, cell-based; details: Human immunodeficiency virus 1, HOS; in short: as §1
[17] = test system: Human immunodeficiency virus 1; assay: Antiviral activity against VSV-G pseudotyped HIV1 harboring integrase E92Q mutant infected in HOS cells pretreated […] for 3 hrs followed by viral infection measured after 48 hrs by luciferase reporter gene assay relative to dolutegravir; assay type: functional
[18] = test system: Human immunodeficiency virus 1; assay: Antiviral activity against VSV-G pseudotyped HIV1 harboring integrase T66I mutant infected in HOS cells pretreated […] for 3 hrs followed by viral infection measured after 48 hrs by luciferase reporter gene assay relative to dolutegravir; assay type: functional
[19] = test system: Human immunodeficiency virus 1; assay: Antiviral activity against VSV-G pseudotyped HIV1 harboring integrase H51Y mutant infected in HOS cells pretreated […] for 3 hrs followed by viral infection measured after 48 hrs by luciferase reporter gene assay relative to dolutegravir; assay type: functional
[20] = test system: Human immunodeficiency virus 1; assay: Antiviral activity against VSV-G pseudotyped HIV1 harboring integrase Y143R mutant infected in HOS cells pretreated […] for 3 hrs followed by viral infection measured after 48 hrs by luciferase reporter gene assay relative to dolutegravir; assay type: functional
[21] = test system: Human immunodeficiency virus 1; assay: Selectivity ratio of EC50 for VSV-G pseudotyped HIV1 harboring integrase H51Y/R263K double mutant infected in HOS cells to EC50 for VSV-G pseudotyped HIV1 harboring wild-type integrase infected in HOS cells; assay type: functional; in short: as §3
[22] = test system: Human immunodeficiency virus 1; assay: Selectivity ratio of EC50 for VSV-G pseudotyped HIV1 harboring integrase R263K mutant infected in HOS cells to EC50 for VSV-G pseudotyped HIV1 harboring wild-type integrase infected in HOS cells; assay type: functional; in short: as §3
[23] = Inhibition of HIV1 integrase strand transfer activity using 5'-end 32P labeled DNA substrate measured after 2 hrs by PAGE based phosphor imaging method; set-up: species or system Human immunodeficiency virus 1; in short: as §2
[24] = test system: Human immunodeficiency virus 1; assay: Selectivity ratio of EC50 for VSV-G pseudotyped HIV1 harboring integrase G140S/Q148H mutant infected in HOS cells to EC50 for VSV-G pseudotyped HIV1 harboring wild-type integrase infected in HOS cells; assay type: functional; in short: as §3
[25] = test system: Human immunodeficiency virus 1; assay: Antiviral activity against VSV-G pseudotyped HIV1 harboring integrase N155H mutant infected in HOS cells pretreated […] for 3 hrs followed by viral infection measured after 48 hrs by luciferase reporter gene assay; assay type: functional, cell-based; details: Human immunodeficiency virus 1, HOS; in short: as §1
[26] = test system: Human immunodeficiency virus 1; assay: Antiviral activity against VSV-G pseudotyped HIV1 harboring integrase H51Y mutant infected in HOS cells pretreated […] for 3 hrs followed by viral infection measured after 48 hrs by luciferase reporter gene assay; assay type: functional, cell-based; details: Human immunodeficiency virus 1, HOS; in short: as §1
[27] = test system: Human immunodeficiency virus 1; assay: Antiviral activity against VSV-G pseudotyped HIV1 harboring integrase G118R mutant infected in HOS cells pretreated […] for 3 hrs followed by viral infection measured after 48 hrs by luciferase reporter gene assay; assay type: functional, cell-based; details: Human immunodeficiency virus 1, HOS; in short: as §1
[28] = test system: Human immunodeficiency virus 1; assay: Selectivity ratio of EC50 for VSV-G pseudotyped HIV1 harboring integrase T66I mutant infected in HOS cells to EC50 for VSV-G pseudotyped HIV1 harboring wild-type integrase infected in HOS cells; assay type: functional; in short: as §3
[29] = test system: Human immunodeficiency virus 1; assay: Antiviral activity against VSV-G pseudotyped HIV1 harboring integrase E92Q mutant infected in HOS cells pretreated […] for 3 hrs followed by viral infection measured after 48 hrs by luciferase reporter gene assay; assay type: functional, cell-based; details: Human immunodeficiency virus 1, HOS; in short: as §1
[30] = test system: Human immunodeficiency virus 1; assay: Antiviral activity against VSV-G pseudotyped HIV1 harboring integrase G140S/Q148H double mutant infected in HOS cells pretreated […] for 3 hrs followed by viral infection measured after 48 hrs by luciferase reporter gene assay relative to dolutegravir; assay type: functional
[31] = test system: Human immunodeficiency virus 1; assay: Selectivity ratio of EC50 for VSV-G pseudotyped HIV1 harboring integrase Y143R mutant infected in HOS cells to EC50 for VSV-G pseudotyped HIV1 harboring wild-type integrase infected in HOS cells; assay type: functional; in short: as §3
[32] = Cytotoxicity against HOS cells assessed as reduction in cell viability after 48 hrs by ATPLite luminescence assay; assay type: cell-based; details: human, HOS cells
In short: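 HOS cells seeded at 4000 per well the day before, exposed to compounds over 250 to 0.05 μM at 37 °C for 48 h. ATP measured by luminescence after lysis and 20 min signal development at room temperature.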

## Nc1c(C(=O)NCc2ccc(F)cc2F)c(=O)n(O)c2ncc(CCCCCO)cc12
[1]
  EC50: 3 nM
[2]
  EC50: 2.6 nM
[3]
  fold change (FC): 0.16
[4]
  fold change (FC): 0.81
[5]
  IC50: 8200 nM
[6]
  Ratio EC50: 4
[7]
  fold change (FC): 0.41
[8]
  fold change (FC): 0.67
[9]
  Ratio EC50: 3
[10]
  EC50: 2.6 nM
[11]
  EC50: 9.4 nM
[12]
  Ratio EC50: 3
[13]
  EC50: 1.3 nM
[14]
  Ratio EC50: 2
[15]
  fold change (FC): 0.24
[16]
  EC50: 0.93 nM
[17]
  fold change (FC): 1.65
[18]
  fold change (FC): 1.03
[19]
  fold change (FC): 1.19
[20]
  fold change (FC): 0.71
[21]
  Ratio EC50: 2
[22]
  Ratio EC50: 2
[23]
  IC50: 2.7 nM
[24]
  Ratio EC50: 7
[25]
  EC50: 2.4 nM
[26]
  EC50: 3.8 nM
[27]
  EC50: 5.3 nM
[28]
  Ratio EC50: 0.7
[29]
  EC50: 3.8 nM
[30]
  fold change (FC): 1.62
[31]
  Ratio EC50: 2
[32]
  CC50 at 48 h: > 250000 nM
